Assay results from different studies.
Lines come from different studies, so protocols differ.
Target: Megakaryocyte-associated tyrosine-protein kinase (MATK, Homo sapiens, UniProt P42679)
Residues used in one study (P42679 1-507): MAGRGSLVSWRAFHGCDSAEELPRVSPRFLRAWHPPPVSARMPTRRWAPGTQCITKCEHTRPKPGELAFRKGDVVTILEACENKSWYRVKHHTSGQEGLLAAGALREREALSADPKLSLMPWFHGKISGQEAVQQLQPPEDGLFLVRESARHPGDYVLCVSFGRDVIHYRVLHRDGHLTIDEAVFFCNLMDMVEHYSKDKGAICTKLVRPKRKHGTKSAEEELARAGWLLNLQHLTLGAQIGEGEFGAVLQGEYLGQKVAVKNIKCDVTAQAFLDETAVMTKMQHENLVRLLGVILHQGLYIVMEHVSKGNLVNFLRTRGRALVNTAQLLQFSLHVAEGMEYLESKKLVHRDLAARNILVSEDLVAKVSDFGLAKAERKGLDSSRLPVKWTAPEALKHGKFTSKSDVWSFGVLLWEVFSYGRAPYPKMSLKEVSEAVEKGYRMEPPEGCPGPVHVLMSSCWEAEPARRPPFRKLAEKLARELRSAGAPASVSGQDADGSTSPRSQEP

`CCCOc1ccc([C@@H]2[C@@H](C(=O)O)[C@H](c3ccc4c(c3)OCO4)CN2CC(=O)Nc2c(CC)cccc2CC)cc1` has a remaining binding of 90% (cell-free assay; competition with immobilised ligand; 1 µM).
With `O=C(Nc1c[nH]nc1C(=O)NC1CCNCC1)c1cc(F)cc(F)c1` the remaining binding was 84% (binding; competition with immobilised ligand; 1 µM).
For `COc1cnc(Nc2cccc(S(N)(=O)=O)c2)nc1N1CCN(c2ccccc2)C(=O)C1`, the remaining binding was 79% (binding; competition with immobilised ligand; 1 µM).
`CN(CCCC(F)(F)F)c1nccc(-c2cnn3ncccc23)n1` gave a remaining binding of 72% (binding; 1 µM).
`O=C(c1ccc(Nc2ncc(Cl)c(-c3ccc(Cl)s3)n2)cc1)N1CCC(N2CCCC2)CC1` has a remaining binding of 50% (binding; competition with immobilised ligand; 1 µM).
`N[C@@H]1CCN(c2nccc(-c3cnn4ncccc34)n2)C1` gave a remaining binding of 100% (binding; 1 µM).
`COc1ncc2cc3ccccc3nc2c1C#N` gave a remaining binding of 100% (cell-free assay; competition with immobilised ligand; 5 µM).
`CC1CCCN1c1nccc(-c2cnn3ncccc23)n1` (stereo not drawn) has a remaining binding of 100% (binding; 1 µM).
With `O=C1CCc2cc(Nc3cc(OC4CCOCC4)c([N+](=O)[O-])cc3Cl)ccc2N1` the remaining binding was 100% (cell-free assay; competition with immobilised ligand; 1 µM).
With `CN(c1nccc(-c2cnn3ncccc23)n1)C1CC1` the remaining binding was 100% (binding; 1 µM).
The remaining binding of `Nc1ncc2c(n1)-c1c([nH]c3ccc(C#CC4CC4)cc13)CCCC2` is reported as 100% (binding; competition with immobilised ligand; 1 µM).
With `C[C@@H](c1cccc(C#N)c1)n1cc(Cl)cc(C(N)=O)c1=N` the remaining binding was 100% (cell-free assay; competition with immobilised ligand; 1 µM).
`CN(C)c1nccc(-c2cnc3ncccn23)n1` has a remaining binding of 50% (binding; 1 µM).
With `NS(=O)(=O)c1cc(NC(=O)Cc2ccccc2)ccc1Oc1cccc(Cl)c1` the remaining binding was 68% (cell-free assay; competition with immobilised ligand; 1 µM).
`c1cnn2ncc(-c3ccnc(N4CCC45COC5)n3)c2c1` has a remaining binding of 87% (binding; 1 µM).
`CNC(=O)[C@@H]1CC[C@@H](n2c(-c3ccc4cnccc4c3)nc3ccc(C(=O)NCc4cccc(C(N)=O)c4)cc32)C1` gave a remaining binding of 100% (binding; competition with immobilised ligand; 1 µM).
With `CS(=O)(=O)N1CCCC(NC(=O)[C@H](CCC2CCCCC2)NC(=O)c2ccc(CNc3ncnc4c3nnn4-c3ccccc3)cc2)C1` (stereo partly drawn) the remaining binding was 100% (cell-free assay; competition with immobilised ligand; 0.1 µM).
`O=C(NCCCN1CCOCC1)c1ccc(Nc2ncc(Cl)c(-c3ccc(Cl)s3)n2)cc1` has a remaining binding of 48% (binding; competition with immobilised ligand; 1 µM).
`FC(F)(F)c1ccc2c(c1)nc(-c1cccnc1)n2C1CC1` has a remaining binding of 100% (cell-free assay; competition with immobilised ligand; 1 µM).
The remaining binding of `O=C(NCCCN1CCOCC1)c1ccc(Nc2nccc(-c3cc4ccccc4s3)n2)cc1` is reported as 55% (binding; competition with immobilised ligand; 1 µM).
For `C[C@@H](c1ccc(-n2cnc3c(N)ncnc32)cc1)N1CCc2nn(C)c(Cc3ccccc3)c2C1=O`, the remaining binding was 69% (binding; competition with immobilised ligand; 0.1 µM).
